From ChEMBL document CHEMBL6177937, “Design, synthesis, and biological evaluation of novel thiazole derivatives as PI3K/mTOR dual inhibitors” (RSC Med Chem, 2024)

Columns and labels:
NCI-H23 = test: Growth inhibition of human NCI-H23 cells measured after 48 hrs by SRB assay; assay type: functional
In short: (§1)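 NCI 60-line format with five concentrations (10-fold or ½-log serial dilutions) from DMSO stocks in medium with 50 μg/mL gentamicin. Cells preincubated 24 h, then exposed 48 h at 37°C, 5% CO2. Time-zero plates TCA-fixed. SRB absorbance read at 515 nm. GI50 taken from [(Ti−Tz)/(C−Tz)]×100 = 50. Out-of-range values are expressed as > or < the highest or lowest concentration tested.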

HOP-62 = test: Growth inhibition of human HOP-62 cells measured after 48 hrs by SRB assay; assay type: functional; in short: as §1
NCI-H522 = test: Growth inhibition of human NCI-H522 cells measured after 48 hrs by SRB assay; assay type: functional; in short: as §1
SF-295 = test: Growth inhibition of human SF-295 cells measured after 48 hrs by SRB assay; assay type: functional; conditions: for CC50: read-out: LC50 (the source's name)
In short: (§2)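 NCI 60-line SRB screen: cells seeded […], grown 24 h at 37°C, 5% CO2, then exposed 48 h to five concentrations (10-fold or ½-log dilutions from DMSO stock). Adherent cells fixed with cold TCA (final 10%), suspension cells with 80% TCA (final 16%); SRB stained, read at 515 nm. GI50 from time-zero, control and treated absorbances.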

HL-60 [1] = test: Induction of apoptosis in human HL-60 cells assessed as increase in total apoptotic cells measured after 24 hrs by Annexin-V/propidium iodide staining based flow cytometry relative to control; assay type: functional
NCI-H460 = test: Growth inhibition of human NCI-H460 cells measured after 48 hrs by SRB assay; assay type: functional; in short: as §1
EKVX = test: Growth inhibition of human EKVX cells measured after 48 hrs by SRB assay; assay type: functional; in short: as §1
OVCAR-8 = test: Growth inhibition of human OVCAR-8 cells measured after 48 hrs by SRB assay; assay type: functional; in short: as §1
HL-60 [2] = test: Induction of apoptosis in human HL-60 cells assessed as late apoptotic cells measured after 24 hrs by Annexin-V/propidium iodide staining based flow cytometry (reference value: 0.61%); assay type: functional
UO-31 = test: Growth inhibition of human UO-31 cells measured after 48 hrs by SRB assay; assay type: functional; conditions: for CC50: read-out: LC50 (the source's name); in short: as §2
DU-145 = test: Growth inhibition of human DU-145 cells measured after 48 hrs by SRB assay; assay type: functional; in short: as §1
M14 = test: Growth inhibition of human M14 cells measured after 48 hrs by SRB assay; assay type: functional; in short: as §1
Hs-578T = test: Growth inhibition of human Hs-578T cells measured after 48 hrs by SRB assay; assay type: functional; conditions: for CC50: read-out: LC50 (the source's name); in short: as §1
SN12C = test: Growth inhibition of human SN12C cells measured after 48 hrs by SRB assay; assay type: functional; in short: as §2
HCT-15 = test: Growth inhibition of human HCT-15 cells measured after 48 hrs by SRB assay; assay type: functional; in short: as §1
SNB-75 = test: Growth inhibition of human SNB-75 cells measured after 48 hrs by SRB assay; assay type: functional; in short: as §2
SF-539 = test: Growth inhibition of human SF-539 cells measured after 48 hrs by SRB assay; assay type: functional; in short: as §2
HL-60 [3] = test: Cytotoxicity against human HL-60 cells assessed as reduction in cell viability measured after 24 hrs by MTT assay; assay type: functional, cell-based; conditions: HL-60, 24 h
In short: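 MTT viability with 24 h incubation in 96-well plates. Five semi-log concentrations from 0.01 to 100 μM. Formazan absorbance read at 570 nm, with 690 nm background subtracted. Run in triplicate. IC50 obtained by sigmoidal dose-response fitting. Cells are leukemia HL-60(TB) and normal lymphocytes (PCS-800-017).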

MDA-MB-468 = test: Growth inhibition of human MDA-MB-468 cells measured after 48 hrs by SRB assay; assay type: functional; in short: as §1
UACC-257 = test: Growth inhibition of human UACC-257 cells measured after 48 hrs by SRB assay; assay type: functional; conditions: for CC50: read-out: LC50 (the source's name); in short: as §2
A549 = test: Growth inhibition of human A549 cells measured after 48 hrs by SRB assay; assay type: functional; in short: as §1
PC-3 = test: Growth inhibition of human PC-3 cells measured after 48 hrs by SRB assay; assay type: functional; in short: as §2
CCRF-CEM = test: Growth inhibition of human CCRF-CEM cells measured after 48 hrs by SRB assay; assay type: functional; in short: as §1
HL-60 [4] = test: Induction of apoptosis in human HL-60 cells assessed as increase in caspase-3 level measured after 24 hrs by ELISA relative to control
HT-29 = test: Growth inhibition of human HT-29 cells measured after 48 hrs by SRB assay; assay type: functional; in short: as §1
ACHN = test: Growth inhibition of human ACHN cells measured after 48 hrs by SRB assay; assay type: functional; in short: as §1
NCI-H226 = test: Growth inhibition of human NCI-H226 cells measured after 48 hrs by SRB assay; assay type: functional; in short: as §1
SW-620 = test: Growth inhibition of human SW620 cells measured after 48 hrs by SRB assay; assay type: functional; in short: as §2
BT-549 = test: Growth inhibition of human BT-549 cells measured after 48 hrs by SRB assay; assay type: functional; in short: as §1
A498 = test: Growth inhibition of human A498 cells measured after 48 hrs by SRB assay; assay type: functional; in short: as §1
MDA-MB-231 = test: Growth inhibition of human MDA-MB-231 cells measured after 48 hrs by SRB assay; assay type: functional; in short: as §1
U-251 = test: Growth inhibition of human U-251 cells measured after 48 hrs by SRB assay; assay type: functional; in short: as §2
CAKI-1 = test: Growth inhibition of human CAKI-1 cells measured after 48 hrs by SRB assay; assay type: functional; in short: as §1
[5] = Selectivity index, ratio of IC50 for human PCS-800-017 cells to IC50 for human HL-60 cells; assay type: toxicity; conditions: PCS-800-017 cells and HL-60 cells, read-out: Ratio IC50
HOP-92 = test: Growth inhibition of human HOP-92 cells measured after 48 hrs by SRB assay; assay type: functional; in short: as §1

## CCOc1cc(/C=N/Nc2nc(-c3cccc([N+](=O)[O-])c3)cs2)ccc1O
NCI-H23
  GI50: 1.99 µM
  TGI: 5.14 µM
HOP-62
  GI50: 2.51 µM
  TGI: 6.92 µM
NCI-H522
  GI50: 1.85 µM
  TGI: 4.21 µM
SF-295
  GI50: 2 µM
  TGI: 4.28 µM
  CC50: 9.16 µM
HL-60 [1]
  fold change (FC): 23.07
NCI-H460
  GI50: 2.4 µM
  TGI: 5.81 µM
EKVX
  GI50: 3.17 µM
  TGI: 16.4 µM
OVCAR-8
  GI50: 2.84 µM
  TGI: 9.63 µM
HL-60 [2]
  Activity: 16.27%
UO-31
  GI50: 2.29 µM
  TGI: 8.85 µM
  CC50: > 100 µM
DU-145
  GI50: 3.43 µM
  TGI: 11.6 µM
M14
  GI50: 1.85 µM
  TGI: 3.89 µM
Hs-578T
  GI50: 3.38 µM
  TGI: 39.2 µM
  CC50: > 100 µM
SN12C
  GI50: 2.41 µM
  TGI: 9.9 µM
HCT-15
  GI50: 2.86 µM
  TGI: 11.8 µM
SNB-75
  GI50: 2.72 µM
  TGI: 13.1 µM
SF-539
  GI50: 1.78 µM
  TGI: 4.15 µM
HL-60 [3]
  IC50: 2.32 µM
MDA-MB-468
  GI50: 2.17 µM
  TGI: 4.61 µM
UACC-257
  GI50: 1.71 µM
  TGI: 3.23 µM
  CC50: 6.08 µM
A549
  GI50: 3.45 µM
  TGI: 14.1 µM
PC-3
  GI50: 2.54 µM
  TGI: 11.4 µM
CCRF-CEM
  GI50: 2.03 µM
  TGI: 29.6 µM
HL-60 [4]
  fold change (FC): 4.61
HT-29
  GI50: 33.7 µM
  TGI: > 100 µM
ACHN
  GI50: 3.22 µM
  TGI: 11.6 µM
NCI-H226
  GI50: 2.36 µM
  TGI: 6.22 µM
SW-620
  GI50: 3.53 µM
  TGI: 11.6 µM
BT-549
  GI50: 2.84 µM
  TGI: 8.12 µM
A498
  GI50: 20.2 µM
  TGI: 44.8 µM
MDA-MB-231
  GI50: 1.78 µM
  TGI: 3.88 µM
U-251
  GI50: 3.08 µM
  TGI: 14.1 µM
CAKI-1
  GI50: 2.18 µM
  TGI: 6.88 µM
[5]
  selectivity ratio: 12.3
HOP-92
  GI50: 3.2 µM
  TGI: 30.9 µM

## O=[N+]([O-])c1cc(/C=N/Nc2nc(-c3ccc(Cl)cc3)cs2)ccc1Cl
NCI-H23
  GI50: 12.5 µM
  TGI: 40.9 µM
HOP-62
  GI50: 8.87 µM
  TGI: 22.4 µM
NCI-H522
  GI50: 9.45 µM
  TGI: 67.6 µM
SF-295
  GI50: 14.9 µM
  TGI: 28.3 µM
  CC50: 53.8 µM
HL-60 [1]
  fold change (FC): 19.9
NCI-H460
  GI50: 13.6 µM
  TGI: 26.5 µM
EKVX
  GI50: 10.3 µM
  TGI: 22.9 µM
OVCAR-8
  GI50: 14.9 µM
  TGI: 54.1 µM
HL-60 [2]
  Activity: 17.92%
UO-31
  GI50: 8.46 µM
  TGI: 20.7 µM
  CC50: 45.5 µM
DU-145
  GI50: 1.63 µM
  TGI: 3.07 µM
M14
  GI50: 17 µM
  TGI: 45.6 µM
Hs-578T
  GI50: 2.36 µM
  TGI: 6.14 µM
  CC50: > 100 µM
SN12C
  GI50: 15.1 µM
  TGI: 61.5 µM
HCT-15
  GI50: 13.1 µM
  TGI: 42.1 µM
SNB-75
  GI50: 14.8 µM
  TGI: 40.1 µM
SF-539
  GI50: 16.3 µM
  TGI: 31.1 µM
HL-60 [3]
  IC50: 2.29 µM
MDA-MB-468
  GI50: 1.54 µM
  TGI: 3.01 µM
UACC-257
  GI50: 7.52 µM
  TGI: 22 µM
  CC50: 51.6 µM
A549
  GI50: 78.4 µM
  TGI: > 100 µM
PC-3
  GI50: 1.91 µM
  TGI: 4.46 µM
CCRF-CEM
  GI50: 3.62 µM
  TGI: 52.9 µM
HL-60 [4]
  fold change (FC): 3.48
HT-29
  GI50: 3.6 µM
  TGI: 15.4 µM
ACHN
  GI50: 15.1 µM
  TGI: 28.4 µM
NCI-H226
  GI50: 4.21 µM
  TGI: 32.6 µM
SW-620
  GI50: 18.3 µM
  TGI: 43.1 µM
BT-549
  GI50: 14.5 µM
  TGI: 40.4 µM
A498
  GI50: 14.8 µM
  TGI: 39.6 µM
MDA-MB-231
  GI50: 17.4 µM
  TGI: 42.6 µM
U-251
  GI50: 4.37 µM
  TGI: 17 µM
CAKI-1
  GI50: 14.6 µM
  TGI: 32.1 µM
[5]
  selectivity ratio: 9.9
HOP-92
  GI50: 2.59 µM
  TGI: 10.8 µM
